# Assay results as given in publication PMC10357458 (ACS Omega, 2023).
# Tested on: CAIX-positive SK-RC-52 cells
# Assay: Cellular binding, flow cytometry and confocal microscopy on CAIX-positive cells
# Assay type: cell-based, human
# Conditions: fluorescent derivatives, 100 nM, 30 min
# Summary of the method: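 SK-RC-52 human renal carcinoma cells were grown in RPMI with 10% FCS and 1% antibiotic-antimycotic at 37 °C, 5% CO₂, and split 1:6 with 0.05% trypsin-EDTA. For confocal imaging, cells were seeded at 10^4 per chamber well in RPMI with 10% FBS and 10 mM HEPES, then grown overnight. Fluorescein-labelled test compounds were imaged with DAPI-stained nuclei. Acetazolamide-fluorescein was the positive control and untargeted fluorescein the negative control.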
compound,measurement,value
"CC(=O)Nc1nnc(S(N)(=O)=O)s1 [AAZ, acetazolamide]",binding to CAIX on the surface of SK-RC-52 cells,accumulated on the surface
